Assay outcomes (PubChem)
Statin myotox sup = suppression of simvastatin myotoxicity; C2C12 myotubes + simvastatin, ATP luminescence, 48 h; scaled: DMSO 0, geranylgeraniol control 100; rescue of ATP level, % at 7.49 µM; 330,000 compounds, 0.78% hits; AID 602340;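 active means mean ATP rescue above about 67%, or every replicate alone reaching that limit, limit read from the data, passing the limit was not always enough; inconclusive means no clear call, values can overlap the other calls; inactive means mean under the limit and some replicate under it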;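 further: myotubes were challenged with 10 µM simvastatin during compound exposure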
dFosB activator = activators of mouse delta FosB homodimer; P13346; purified delta FosB, TAMRA-CDK5 oligo fluorescence polarization; percent of positive-control signal above neutral wells; activation, % at 25 µM; 340,000 compounds, 0.99% hits;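 active means mean activation above about 17%, with every replicate also reaching it, limit read from the data, passing the limit was not always enough; inconclusive means only one of the two conditions met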
Target sequence (P13346 whole entry, looked up): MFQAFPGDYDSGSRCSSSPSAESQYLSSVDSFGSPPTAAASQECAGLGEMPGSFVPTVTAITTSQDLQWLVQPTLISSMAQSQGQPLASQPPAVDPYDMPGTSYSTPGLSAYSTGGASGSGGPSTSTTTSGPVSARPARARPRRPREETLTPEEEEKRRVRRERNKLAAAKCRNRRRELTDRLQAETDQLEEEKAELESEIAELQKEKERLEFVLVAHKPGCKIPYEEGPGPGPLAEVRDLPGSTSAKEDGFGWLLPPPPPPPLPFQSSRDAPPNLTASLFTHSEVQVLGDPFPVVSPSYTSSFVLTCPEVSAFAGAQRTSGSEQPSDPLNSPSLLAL
CAL PDZ FP-1 = blocks peptide binding to human CAL PDZ domain. Q9HD26. purified CAL PDZ, TMR-peptide fluorescence polarization, 1 h. inhibition, % at 20 µM. 330,000 compounds, 0.02% hits. AID 504414;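 active means highest replicate inhibition of at least 40%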;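 further: plate controls were DMSO neutral control wells for no effect and unlabeled competitor peptide control wells for full effect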
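System: tagged CAL PDZ domain. Schedule: 1 h room-temperature incubation prior to read. Signal: fluorescence polarization (mP). Measure: percent inhibition from loss of millipolarization.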
CDK5 p35 inh = inhibitors of human CDK5/p35 kinase | AID 488839 | 330,000 compounds, 0.01% hits | Q00535+Q15078 | Recombinant CDK5/p35, ADP-Glo luminescence, 60 min | inhibition, % at 10 µM;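 active means highest replicate inhibition of at least 50% and at least 75% of replicates reaching 50%; inconclusive means only one of the two criteria met; inactive means both criteria failed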;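 further: plate controls were DMSO neutral control for no effect and GW8510 at 10 µM for full effect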
CAL PDZ FP-2 = CAL PDZ (human) peptide binding inhibition. 300,000 compounds, 0.92% hits. purified CAL PDZ, TMR-peptide fluorescence polarization, 1 h. inhibition, % at 24.9 µM. Q9HD26;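 active means mean inhibition of at least 30% with at least half of replicates also reaching 30%; inconclusive means no clear call, values can overlap the other calls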;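 further: 0% = DMSO neutral control and 100% = excess unlabeled competitor peptide PRC23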
S100A4 MyoIIA = blocks human S100A4 binding to myosin IIA peptide | 360,000 compounds, 0.14% hits | S100A4/TAMRA-MyoIIA peptide fluorescence polarization | inhibition, % at 10.7 µM | AID 652163;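 active means mean inhibition of at least 70% across replicates, with every replicate also reaching that level; inconclusive means mean inhibition reaches 70% but some replicates fall short; inactive means mean inhibition below 70%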
Target sequence (P26447 whole entry, looked up): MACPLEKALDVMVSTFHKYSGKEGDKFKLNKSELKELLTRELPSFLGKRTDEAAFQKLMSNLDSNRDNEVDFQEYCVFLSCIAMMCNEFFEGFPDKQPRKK
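Compound dosing: one dose per compound; test system: human S100A4 monomer with TAMRA-labelled myosin IIA peptide; probe or stimulus: TAMRA-labelled myosin IIA heavy-chain peptide probe, 5 nM; medium: HEPES buffer with Ca2+, pH 7.2; schedule: 5 min incubation before reading; benchmarks: neutral control DMSO, positive control TFP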
Active calls of the source: *; ? = inconclusive; . = no result shown; + = active, no number. Shown are actives, neighbours in structure and some others; about 2% of the full set was active somewhere.

SMILES | Statin myotox sup | dFosB activator | CAL PDZ FP-1 | CDK5 p35 inh | CAL PDZ FP-2 | S100A4 MyoIIA
O=C(O)CC/C(=N/Nc1ccc([N+](=O)[O-])cc1)C(=O)O | . | 0.4 | -2.6 | -0.2 | -6.3 | 3.1
CCOc1cc2[nH]c(=S)n(Cc3ccc(C(=O)NCCCN4CCOCC4)cc3)c(=O)c2cc1OCC | 4.5 | 8.9 | -4.5 | 0.0 | . | 0.5
O=C(NC1CCCC1)C1CCCN(S(=O)(=O)c2ccc(-n3cnnn3)cc2)C1 (stereo not given) | 7.5 | 2.5 | . | 1.1 | 33.5* | -3.6
O=C(NCC1(c2ccccc2)CCCC1)c1ccc(Br)cc1 | . | -1.5 | -0.6 | -1.7 | 0.4 | .
C[C@@H]1CN([C@@H](C)CO)C(=O)c2cc(NS(C)(=O)=O)ccc2O[C@H]1CN(C)C(=O)Nc1ccccc1 | 12.7 | . | . | . | . | 7.8
CCOC(=O)c1nn(-c2ccc(F)cc2)c(C)c1C(C)=O | 73.8* | -1.8 | -0.8 | -0.8 | -1.5 | .
CC(=O)Nc1ccc(C(=O)N/N=C/c2cc(Br)cc(Br)c2O)cc1 | -0.3 | 96.6* | -1.1 | -0.1 | -5.3 | 6.9
CCCCNS(=O)(=O)c1ccc2nc(SCC(=O)Nc3sccc3C#N)[nH]c2c1 | . | -14.2 | . | -0.7 | 35.3* | .
COc1cccc(NC(=O)CSc2nnc(-c3cc(-c4ccccn4)nc4ccccc34)o2)c1 | 82.9* | -1.5 | -1.3 | -1.2 | 0.9 | .
Cc1cccc(NC(=O)CSCC(=O)Nc2cc(Cl)ccc2N2CCOCC2)c1 | 0.5 | -9.8 | -2.8 | -0.2 | -2.0 | 12.3
CN(C)C(=O)CSc1nc2cc(S(=O)(=O)N3CCOCC3)ccc2o1 | 13.6 | -2.1 | -0.1 | -2.0 | 90.3* | -5.9
C[C@@H]1CN([C@@H](C)CO)C(=O)c2cc(C#Cc3ccc(F)cc3)cnc2O[C@@H]1CN(C)S(C)(=O)=O | 19.6 | . | . | . | . | -12.8
O=C(Cn1cccc1C(=O)c1ccccc1)NCc1ccccc1Cl | -27.2 | -4.7 | -0.5 | 0.3 | + | 1.6
O=C(C[C@H]1C[C@@H]2c3cc(NC(=O)NC4CCCC4)ccc3O[C@@H]2[C@@H](CO)O1)NCc1cccc(F)c1 | 6.3 | . | . | . | . | -11.9
Cn1cnnc1SCC(=O)Nc1ccc(OCc2ccccc2)cc1 | . | -2.8 | -1.0 | -1.5 | 40.7* | 4.0
O=C(COC(=O)c1cnc(Cl)c(Cl)c1)NCCC1=CCCCC1 | . | -7.9 | 0.5 | 2.4 | 1.2 | -4.4
Cc1ccc(C)n1-c1nn(S(=O)(=O)c2cccc(C(F)(F)F)c2)c2cccc(F)c12 | . | -3.2 | -0.4 | -0.5 | 0.0 | -2.4
O=C1CN(C(=O)COC(=O)CCSc2ccccc2Cl)c2ccccc2N1 | 106.1* | -12.5 | . | -0.1 | -3.2 | 0.0
COc1ccc(Cc2nnc(NC(=O)CSc3ccc(C)cc3)s2)cc1 | . | -8.3 | 1.2 | 0.8 | 23.5 | .
CCC(C)NC(=O)C1CCCN1S(=O)(=O)c1ccc(Cl)cc1 (stereo not given) | -9.9 | -3.8 | -2.1 | 1.9 | -0.5 | -0.2
O=C1CC(c2ccccc2)CC(O)=C1C=NCC1CCCO1 (stereo not given) | . | -0.6 | -0.2 | -1.4 | 2.6 | .
O=C(COC(=O)CCC(=O)c1cccs1)Nc1ccc(F)c(F)c1F | 10.3 | -3.6 | -0.3 | -0.6 | -3.2 | -0.3
CC1(c2ccccc2)CC(C)(C)N2C(=O)C3(C(C#N)=C(N)Oc4cc(O)ccc43)c3cccc1c32 (stereo not given) | 87.1* | -16.4 | -1.9 | -1.8 | 5.3 | 0.5
Cn1ncc(C#N)c1/N=C/N1CCCCCC1 | -4.9 | 0.8 | -0.3 | -1.1 | 2.6 | .
CCC(C(=O)Nc1ccccc1-c1ccccc1)c1ccccc1 (stereo not given) | 113.0* | -3.4 | . | -0.7 | -5.2 | 0.0
SMILES | Statin myotox sup | dFosB activator | CAL PDZ FP-1 | CDK5 p35 inh | CAL PDZ FP-2 | S100A4 MyoIIA
O=C(Cn1nnc(-c2ccccc2)n1)NCc1ccco1 | 16.8 | 9.9 | -0.6 | 2.1 | . | .
O=C(Nc1ccc(N2CCN(C(=O)c3ccccc3)CC2)cc1)c1ccc([N+](=O)[O-])o1 | . | -11.5 | -2.6 | 0.1 | -0.4 | 0.9
C[C@H](CO)N1C[C@H](C)[C@H](CN(C)S(=O)(=O)c2cccs2)Oc2ccc(NS(=O)(=O)c3ccc(F)cc3)cc2C1=O | 28.8 | . | . | . | . | -2.1
COc1ccc(S(=O)(=O)Nc2cc3c4c(oc3c3ccccc23)CCCC4=O)cc1 | 76.8* | 0.3 | -3.3 | -0.2 | . | .
CN(C)CCOC(=O)c1ccc2[nH]c3c(c2c1)CSCC3 | . | 27.7* | -2.6 | 0.5 | -1.8 | 1.0
O=C(Nc1ccccc1F)N1CC(=O)N2[C@H](CO)[C@@H](c3ccc(-c4cccnc4)cc3)[C@@H]2C1 | . | . | . | . | . | -2.3
C/C=C/c1ccc([C@@H]2[C@@H](CO)N(C(=O)CC)[C@@H]2CNC(=O)C2CC2)cc1 | 5.9 | . | . | . | . | -4.0
C=CCNc1nc(Nc2ccc([N+](=O)[O-])cc2)nc(OC)n1 | 3.2 | 8.5 | -2.7 | -7.9 | 0.0 | .
O=C1C=C(N2CCCCCC2)C(=O)N1c1ccc(Cl)cc1 | -4.0 | -11.1 | . | 0.7 | -4.7 | -5.0
Cc1ccc(C(=O)Nc2c(C(=O)N3CCOCC3)cnn2-c2ccccc2)cc1 | 110.6* | -2.0 | -0.1 | -2.4 | -1.2 | .
COc1ccccc1N1CCN(C2CCCN(C(=O)c3cc(C(C)C)on3)C2)CC1 (stereo not given) | -3.5 | . | . | . | . | -1.2
CN1C(=O)c2cc(NC(=O)c3ccc(F)c(F)c3)ccc2OC[C@H]2O[C@@H](CC(=O)Nc3ccc4c(c3)COC4)CC[C@@H]21 | 101.5* | . | . | . | . | 2.3
CN(C)c1ccc(/C=C2/C[N+](C)(C)C/C(=C/c3ccc(N(C)C)cc3)C2=O)cc1 | . | 22.2* | 0.0 | -0.7 | -6.4 | -77.2
COc1ccc(Cn2nnnc2CN2CCOCC2)cc1 | 11.3 | -0.3 | -1.1 | 2.9 | -2.1 | -0.6
CC(=O)N1CCN(S(=O)(=O)c2cccc(C(=O)OCc3cccc(F)c3)c2)CC1 | 13.6 | 2.4 | 0.4 | 0.6 | -1.9 | -2.8
COc1ccc(S(=O)(=O)Nc2ccc(-c3ccc4nnc(C)n4n3)cc2)c(OC)c1 | 3.0 | 21.8* | -0.4 | 0.0 | . | -2.1
CC(=O)c1ccc(N2CCN(C(=O)CCCn3c(=O)[nH]c4ccc(Br)cc4c3=O)CC2)cc1 | -6.7 | -5.2 | -0.7 | 0.2 | 7.0 | -1.2
O=C1CCC(C(=O)OCC(=O)C23CC4CC(CC(C4)C2)C3)N1 (stereo not given) | 89.9* | -7.9 | 1.1 | 0.2 | . | .
CN1CCN(C(=O)c2cc(Cl)cc(Cl)c2)CC1 | 3.9 | 8.7 | . | 0.9 | 63.9* | 1.0
CCS(=O)(=O)c1nc2ccccc2n1CC(=O)N1CCOCC1 | . | 7.7 | 0.0 | -0.4 | . | .
